Series [1] can be described thus: Inhibition of helicase activity of BK polyomavirus LTAg (E265 to D629 residues) expressed in Escherichia coli using Cy5/BHQ3 dsDNA pre-incubated for 20 mins and measured after 120 to 180 mins by fluorescence based assay. Also on record: species or system Betapolyomavirus hominis.
Another series has as its target T1, Large T antigen (JC polyomavirus, UniProt P03072).
T1 sequence (P03072 whole entry): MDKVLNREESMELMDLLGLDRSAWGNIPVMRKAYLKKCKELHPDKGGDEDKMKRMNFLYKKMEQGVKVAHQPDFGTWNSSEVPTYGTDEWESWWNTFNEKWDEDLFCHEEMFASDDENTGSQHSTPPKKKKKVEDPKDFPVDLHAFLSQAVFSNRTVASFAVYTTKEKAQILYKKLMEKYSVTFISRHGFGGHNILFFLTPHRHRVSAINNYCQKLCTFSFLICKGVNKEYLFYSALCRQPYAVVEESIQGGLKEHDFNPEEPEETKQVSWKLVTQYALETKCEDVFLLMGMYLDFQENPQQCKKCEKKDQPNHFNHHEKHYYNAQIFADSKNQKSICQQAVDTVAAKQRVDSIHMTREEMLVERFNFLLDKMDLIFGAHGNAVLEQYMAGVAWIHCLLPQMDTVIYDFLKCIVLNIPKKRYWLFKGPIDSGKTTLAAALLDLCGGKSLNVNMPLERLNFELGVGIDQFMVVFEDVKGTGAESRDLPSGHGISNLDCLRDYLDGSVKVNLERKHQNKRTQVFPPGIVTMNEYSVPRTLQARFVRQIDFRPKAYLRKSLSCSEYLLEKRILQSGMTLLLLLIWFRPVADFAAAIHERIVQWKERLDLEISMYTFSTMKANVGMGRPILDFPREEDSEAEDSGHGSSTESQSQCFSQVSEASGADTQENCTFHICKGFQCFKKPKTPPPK
Put plainly: Inhibition of helicase activity of JC polyomavirus LTAg (E264 to D628 residues) expressed in Escherichia coli using Cy5/BHQ3 dsDNA pre-incubated for 20 mins and measured after 120 to 180 mins by fluorescence based assay.

Series [2] is described as follows: Cytotoxicity against […] G144 […] cells. It counts as cell-based.
The next series concerns JC polyomavirus. Briefly: Antiviral activity against JC polyomavirus infected in […] G144 […] cells assessed as reduction in late viral protein and viral capsid protein VP1 incubated for 72 hrs by branched DNA assay. Format: functional, organism-based. The procedure, abridged:
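G144 […] cells plated on poly-ornithine (0.005%)/laminin (10 µg/ml)-coated flasks, infected with MAD4 JCV at MOI = 1 TCID₅₀ for 24 hr, then replated at 5,000 cells/well in differentiation medium. Compounds added in DMSO (0.5% final) for 72 hr. Lysates denatured with NaOH at 52°C for 30 min; VP1 DNA measured by bDNA capture probes. EC50 from four-parameter curve fit.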

As usually defined, the IC50 is the concentration that gives 50% inhibition. Take `COc1cccc(OC)c1-c1nn2cnnc2s1`: the IC50 (in series [1]; on Large T antigen) was above 80 µM in each case.

Regarding `COc1ccccc1-c1nc2cc(N)ncc2s1`, the values for the IC50 (in series [1]; at Large T antigen) were 8.7 µM and 4.3 µM, respectively.

Take `c1cc2c(c(-c3nn4cnnc4s3)c1)OCCC2`: the IC50 in series [1] is 24 µM; at Large T antigen it was 15.5 µM.

As usually defined, the CC50 is the concentration at which the toxic effect on the cells reaches its halfway point. In general, EC50 refers to the concentration needed to bring the measured effect to its halfway point. As for `c1ccc(-c2nc3ccncc3s2)c(OCCC2CCOCC2)c1`, the IC50 in series [1] worked out at 11 µM; against Large T antigen it was 9.6 µM. The molecule also yielded a CC50 in series [2] above 50 µM. For the same molecule, in the series with JC polyomavirus, the EC50 was found to be 7.7 µM.

For `c1ccc(Oc2ccccc2-c2nc3ccncc3s2)cc1`, the half-maximal inhibitory concentration (IC50) was determined as 10.2 µM in series [1] and 10.5 µM at Large T antigen. In series [2], this molecule registered a CC50 above 50 µM. For the same molecule, the EC50 with JC polyomavirus was determined as 36 µM.

As for `c1ccc(-c2nn3cnnc3s2)c(OCCC2CCOCC2)c1`, the 50% inhibitory concentration (IC50) was 8.4 µM in series [1] and 5.8 µM on Large T antigen. In series [2], this molecule registered a CC50 above 50 µM. The EC50 with JC polyomavirus was found to be 15 µM.

For `c1cc2c(c(-c3nn4cnnc4s3)c1)OCC2`, the figures for the IC50 (in series [1]; at Large T antigen) were 21 µM and 13.5 µM, respectively. The same molecule displayed a CC50 in series [2] above 50 µM. Besides, the EC50 in the series with JC polyomavirus was above 16 µM.

`CC(=O)Nc1ccc(Oc2ncccc2-c2nc3ccncc3s2)cc1`: the IC50 on Large T antigen is 0.6 µM. In addition, the CC50 in series [2] is above 50 µM. Also, the EC50 in the series on JC polyomavirus was found to be 40 µM.

Turning to `Oc1ccccc1-c1nn2cnnc2s1`, the IC50 (in series [1]; against Large T antigen) was above 80 µM throughout.

Turning to `COc1ccccc1-c1nn2cnnc2s1`, the IC50 in series [1] worked out at 29 µM; at Large T antigen, 19.4 µM. The CC50 in series [2] was above 80 µM. Moreover, in the series with JC polyomavirus, the EC50 was above 60 µM.

On to `COc1ccc(-c2nn3cnnc3s2)c(OC)c1`, for which the IC50 in series [1] turned out to be 24 µM; at Large T antigen it was 18 µM.

`CN(C)c1ccccc1-c1nn2cnnc2s1`: the IC50 (in series [1]; on Large T antigen) was above 80 µM in each case.

On to `c1cc2c(c(-c3nc4ccncc4s3)c1)OCC2`, for which the values for the 50% inhibitory concentration (IC50) (in series [1]; at Large T antigen) were 15 µM and 8.7 µM, respectively. The molecule also yielded a 50% cytotoxic concentration (CC50) in series [2] above 50 µM. Besides, the half-maximal effective concentration (EC50) in the series on JC polyomavirus came out at 0.26 µM.

Turning to `c1ccc(-c2nn3cnnc3s2)c(OCC2CCOCC2)c1`, the results for the IC50 (in series [1]; at Large T antigen) were 17 µM and 6.3 µM, respectively.

Regarding `CCOc1ccccc1-c1nc2ccncc2s1`, the IC50 is 8 µM in series [1] and 9.1 µM against Large T antigen. In series [2], this molecule displayed a CC50 above 50 µM. Further, the EC50 with JC polyomavirus was found to be 7.4 µM.

On to `c1ccc(Oc2ccccc2-c2nn3cnnc3s2)cc1`, for which the IC50 in series [1] worked out at 3.7 µM; against Large T antigen, 4.9 µM. Moreover, the CC50 in series [2] was above 50 µM. Besides, the concentration for a half-maximal effect (EC50) in the series with JC polyomavirus was found to be 34 µM.

`c1ccc(Oc2ncccc2-c2nc3ccncc3s2)cc1`: the IC50 in series [1] is 1.3 µM; on Large T antigen, 1.4 µM. Moreover, the CC50 in series [2] is above 50 µM. For the same molecule, the concentration for a half-maximal effect (EC50) in the series on JC polyomavirus came out at 3.8 µM.

With `c1ccc(Oc2ccncc2-c2nn3cnnc3s2)cc1`, the IC50 in series [1] came to 7.3 µM; against Large T antigen it was 5.5 µM.

As for `CC(=O)Nc1ccc(Oc2ccccc2-c2nc3ccncc3s2)cc1`, the IC50 was found to be 1.6 µM in series [1] and 0.9 µM against Large T antigen. The CC50 in series [2] is above 50 µM. Moreover, in the series on JC polyomavirus, the EC50 worked out at 48 µM.

For `c1ccc(-c2nn3cnnc3s2)c(OCCN2CCOCC2)c1`, the IC50 in series [1] stood at 73 µM; against Large T antigen it was 52 µM.

Take `COc1ccccc1-c1nc2ccncc2s1`: the IC50 was 10.7 µM in series [1] and 5 µM against Large T antigen. The CC50 in series [2] was above 50 µM. Further, the EC50 in the series with JC polyomavirus worked out at 1.5 µM.

Turning to `Cc1ccccc1-c1nn2cnnc2s1`, the IC50 (in series [1]; on Large T antigen) was above 80 µM in each case.

Take `N#CCCCOc1ccccc1-c1nn2cnnc2s1`: the IC50 in series [1] amounted to 42 µM; against Large T antigen, 25 µM.

As to `COCCOc1ccccc1-c1nn2cnnc2s1`, the values for the IC50 (in series [1]; against Large T antigen) were 63 µM and 28.5 µM, respectively.

Consider `CCOc1ccccc1-c1nn2cnnc2s1`, for which half-maximal inhibition against Large T antigen (IC50) was put at 18 µM. For the same molecule, the CC50 in series [2] was above 65 µM. The EC50 in the series with JC polyomavirus was 44 µM.

For `COc1ccccc1Cc1nn2cnnc2s1`, the IC50 (in series [1]; at Large T antigen) was above 80 µM in each case.

On to `COc1cccc(-c2nn3cnnc3s2)c1OC`, for which the 50% inhibitory concentration (IC50) in series [1] was above 80 µM; against Large T antigen it was 62 µM.

As to `Nc1ccccc1-c1nn2cnnc2s1`, the IC50 (in series [1]; against Large T antigen) was above 80 µM throughout.

For the molecule `c1ccc(Oc2ncccc2-c2nn3cnnc3s2)cc1`, the IC50 was found to be 11 µM in series [1] and 8.8 µM on Large T antigen. The molecule also displayed a cytotoxic concentration (CC50) in series [2] above 50 µM. The concentration for a half-maximal effect (EC50) in the series on JC polyomavirus is 76 µM.

Take `CNc1cc2nc(-c3ccccc3OC)sc2cn1`: the IC50 (in series [1]; against Large T antigen) was above 80 µM throughout.

As to `CCOc1ccccc1-c1nc2cnccc2s1`, the IC50 (in series [1]; on Large T antigen) was above 80 µM throughout.

As for `c1ccc(Oc2ncncc2-c2nn3cnnc3s2)cc1`, the IC50 (in series [1]; on Large T antigen) was above 80 µM throughout.

As for `COc1ccccc1-c1nc2ccnc(N)c2s1`, the IC50 (in series [1]; against Large T antigen) was above 80 µM in each case.

As to `c1ccc(C2CC2)c(-c2nn3cnnc3s2)c1`, the IC50 (in series [1]; on Large T antigen) was above 80 µM throughout.

Consider `Oc1ccccc1-c1nc2ccncc2s1`, for which the IC50 in series [1] was 53 µM; at Large T antigen it was 37 µM.

The record behind these values is ChEMBL document CHEMBL4428043, “Fragment-Based Discovery of Dual JC Virus and BK Virus Helicase Inhibitors” (J Med Chem, 2016).
